Bioassay records (PubChem)
In the library only some 1.4% were active in any assay of this set; here they are far more common.
Lipid droplet = inhibitors of hepatocyte lipid droplet formation, primary screen, imaging, high-throughput imaging, BODIPY stain; AID 1656, 2009; AML12 mouse hepatocytes, oleate lipid droplets; inhibition, % at 6.5 µM; hit rate 0.4% among 240,000;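 active = lipid droplet intensity inhibited by at least 50%, with more than 500 cells counted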
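Assay system: AML12 mouse liver cells | Compound dosing: One dose, 6.5 µM compound | Read-out basis: Droplet intensity reduction, % inhibition | Measured by: Fluorescence imaging, 20x objective, two fields per well | Schedule: Overnight treatment with compound plus oleate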
MOR-DOR inv ag = inverse agonists of MOR-DOR heterodimerization, primary screen, cell-based, luminescence. Mu-type opioid receptor (Homo sapiens) + Delta-type opioid receptor (Homo sapiens), …. cell-based MOR-DOR heterodimer luminescence, inverse agonism. inhibition, % at 9.3 µM. hit rate 0.21% among 340,000. AID 504357, 2011; in the data active = inhibition above about 22%, passing the limit was not always enough
Target sequence (P35372 whole entry, looked up): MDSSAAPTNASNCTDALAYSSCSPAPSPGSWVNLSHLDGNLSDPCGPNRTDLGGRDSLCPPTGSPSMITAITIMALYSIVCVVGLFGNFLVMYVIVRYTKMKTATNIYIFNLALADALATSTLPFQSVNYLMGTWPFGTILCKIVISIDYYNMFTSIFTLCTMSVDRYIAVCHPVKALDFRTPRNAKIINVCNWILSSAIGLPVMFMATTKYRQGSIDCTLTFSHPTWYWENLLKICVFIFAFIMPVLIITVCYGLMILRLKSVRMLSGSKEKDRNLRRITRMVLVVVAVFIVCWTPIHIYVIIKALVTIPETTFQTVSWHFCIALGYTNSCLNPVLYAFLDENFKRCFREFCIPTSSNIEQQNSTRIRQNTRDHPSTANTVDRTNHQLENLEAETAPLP
Target sequence (P41143 whole entry, looked up): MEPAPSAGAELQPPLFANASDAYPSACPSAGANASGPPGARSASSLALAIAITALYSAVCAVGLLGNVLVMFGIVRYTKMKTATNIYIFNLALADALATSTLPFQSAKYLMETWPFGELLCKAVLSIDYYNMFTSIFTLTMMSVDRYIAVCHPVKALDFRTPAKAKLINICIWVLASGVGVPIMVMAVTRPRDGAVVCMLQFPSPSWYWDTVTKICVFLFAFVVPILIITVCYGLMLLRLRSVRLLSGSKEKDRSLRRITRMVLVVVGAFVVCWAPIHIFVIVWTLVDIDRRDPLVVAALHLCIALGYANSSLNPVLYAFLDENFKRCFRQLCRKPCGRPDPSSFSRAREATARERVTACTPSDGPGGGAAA
HTR5A ag = HTR5A agonists in luminescence cell assay, primary screen, counter-screen for OPRM1-OPRD1 heterodimer agonist project, full-deck HTS; activation, % at 9.3 µM; cell-based; hit rate 0.61% among 340,000; AID 504692, 2011; 5-hydroxytryptamine receptor 5A (Homo sapiens), P47898; in the data active = activation mostly above about 9.5%, no sharp cut-off; inactive = mostly below about 7.6%
MOR-DOR ag = agonists of OPRM1-OPRD1 heterodimerization, primary screen, cell-based, luminescence; Mu-type opioid receptor (Homo sapiens) + Delta-type opioid receptor (Homo sapiens), …; cells; activation, % at 9.3 µM; hit rate 0.3% among 340,000; AID 504326, 2011
HTR5A inv ag = HTR5A inverse agonists in luminescence cell assay, primary screen, counter-screen for OPRM1-OPRD1 heterodimer inverse agonist project, full-deck HTS; HTR5A cell line, inverse agonism; inhibition, % at 9.3 µM; hit rate 0.083% among 340,000; in the data active = inhibition mostly above about 23%, no sharp cut-off; inactive = mostly below about 18%
MOR-DOR ag conf = agonists of MOR-DOR heterodimerization, confirmation, cell-based, luminescence | cells, luminescence complementation | shares compounds with MOR-DOR ag | activation, % at 9.3 µM | hit rate 45% among 830
HTR5A ag ctr2 = HTR5A agonists in cells, counter-screen for OPRM1-OPRD1 heterodimer agonist project, cell-based, luminescence; shares compounds with MOR-DOR ag; HTR5A agonist counterscreen; activation, % at 9.3 µM; hit rate 8% among 830; AID 504905, 2011; in the data active = activation above about 17%
Hits are given with their value; 0 = inactive; - = no result shown; ! = repeats disagree. Cut-off read from the data, not from the text of the source, unless noted: active = activation above about 18%; inactive = the rest.

SMILES	Lipid droplet	MOR-DOR inv ag	HTR5A ag	MOR-DOR ag	HTR5A inv ag	MOR-DOR ag conf	HTR5A ag ctr2
CCOCCCNC(=O)CCS(=O)(=O)Cc1ccc(C)cc1	-	0	0	0	0	-	-
COc1cc(NC(=O)c2cccc(C)c2)ccc1NC(=O)c1cc2ccccc2o1	0	0	0	30	0	49	0
O=C(c1cnc(Cl)c(Cl)c1)N1CCC(Cc2ccccc2)CC1	0	0	0	0	0	-	-
Cc1ccc(NC(=O)C2C3C=CC4(O3)C2C(=O)N(CCCN2CCCC2)C4C(=O)NC2CCCCC2)cc1Cl (stereo not given)	0	0	0	0	0	-	-
CCOC(=O)c1c2c(n(-c3ccc(OC)cc3)c1C)C(=O)C(=O)c1ccccc1-2	-	0	0	20	0	0	0
CC(NC(=O)CCc1c[nH]c2ccccc12)c1ccccc1 (stereo not given)	0	0	0	0	0	-	-
COc1ccc(-c2nc(CN3CCC(C(=O)NCC4CCCO4)CC3)c(C)o2)cc1OC (stereo not given)	0	0	0	30	0	23	0
CCOc1ccc(C2CC(=O)N(Nc3ccc([N+](=O)[O-])cc3[N+](=O)[O-])C2=O)cc1 (stereo not given)	0	0	0	0	0	-	-
COCCN1Cc2cccc(C(=O)NCc3ccccc3OC)c2C1=O	0	0	0	0	0	-	-
CCn1nc(C)c(NC(=O)Nc2cccc(Cl)c2Cl)c1C	0	0	0	0	0	-	-
CCCCn1c(N)c(-c2nc3ccccc3s2)c2c([N+](=O)[O-])nn(C)c(=O)c21	0	0	0	0	0	-	-
CCn1cc(CNCc2cn(-c3ccccc3C)nc2-c2ccc(OC)c(F)c2)cn1	0	0	0	243	0	309	0
CN(C)C(CNC(=O)CCc1c[nH]c2ccccc12)c1ccccc1 (stereo not given)	0	0	0	138	0	20	0
CN(C)c1ccc(NC(=O)c2ccc(N3CCOCC3)nc2)cc1	0	0	0	0	0	-	-
CN(C)C(CNC(=O)CCS(=O)(=O)c1ccccc1)c1ccccc1 (stereo not given)	0	0	0	60	0	0	0
CN(C)C(CNC(=O)CCNS(=O)(=O)c1ccccc1C(F)(F)F)c1ccccc1 (stereo not given)	-	0	0	25	0	29	0
C#CNC(=O)C1(CC=C)CCNCC1	-	0	0	0	0	-	-
CCN1CCN(S(=O)(=O)c2ccc(Cl)c(C(=O)N(CCc3ccccc3)Cc3ccccc3)c2)CC1	-	0	0	19.6	0	360.3	0
COc1ccc(/C=N\NC(=O)COc2ccc(C(C)(C)C)cc2)cc1Cn1nc(C)cc1C	0	0	0	45	0	0	0
Cc1c(C)c2ccc(OCC(=O)Nc3ccc(N4CCC(C)CC4)cc3)cc2oc1=O	0	0	0	0	0	-	-
Clc1cc(Cl)cc(C2=NC(Cc3ccccc3)CO2)c1 (stereo not given)	-	0	0	0	0	-	-
COc1cccc(-c2nnc(NC(=O)c3ccc(Cl)s3)o2)c1	0	0	0	20	0	0	0
O=C(Nc1cc(C(F)(F)F)cc(C(F)(F)F)c1)c1ccc(Cn2cc(C(F)(F)F)ccc2=O)cc1	-	0	0	0	0	-	-
OCC1(CC2CCCCO2)CCN(Cc2ccccc2-c2ccco2)CC1 (stereo not given)	0	0	0	95.7	0	135.7	0
COc1ccc(S(=O)(=O)N2CCCCCC2)cc1C(=O)N1CCN(c2ccccc2C)CC1	-	0	0	0	0	-	-
SMILES	Lipid droplet	MOR-DOR inv ag	HTR5A ag	MOR-DOR ag	HTR5A inv ag	MOR-DOR ag conf	HTR5A ag ctr2
CC1=C(C)/C(=N\OS(=O)(=O)c2ccc(C)cc2)C=CC1=O	0	0	0	50.4	0	0	54.0
Cc1ccc(-n2cc(CNC(C)c3cnn(C)c3C)c(-c3ccc(F)cc3)n2)cc1 (stereo not given)	0	0	0	222	0	34	0
O=C(Nc1nnc(-c2ccco2)o1)c1ccc(Cl)s1	0	0	0	0	0	-	-
Nc1ccc(C(=O)OCc2ccncc2)cc1[N+](=O)[O-]	0	0	0	0	0	-	-
O=C(NCCc1ccc(Cl)cc1)C1CCC(CNc2nc(=S)[nH]c3ccccc23)CC1 (stereo not given)	0	0	0	33.5	0	35.9	0
Nc1ccc2ncccc2c1N	0	0	0	0	0	-	-
COc1ccc(C(=O)OCC(=O)NC2CCCCCCC2)cc1OC	-	0	0	0	0	-	-
S=c1nc(NCCc2ccccc2Cl)c2ccccc2[nH]1	0	0	0	22.9	0	0	0
CCOC(=O)C1(CC2CCCCO2)CCN(Cc2ccccc2-c2ccco2)CC1 (stereo not given)	0	0	0	378.7	0	0	0
CC1CCN(C(C(=O)O)c2ccccc2)CC1 (stereo not given)	0	-	-	-	-	-	-
Cc1cc(C)cc(CC(Cc2nc3ccccc3[nH]2)c2nc3ccccc3[nH]2)c1 (stereo not given)	0	0	0	66	0	0	0
COC(=O)CCCNC(=O)c1ccc(OC2CCN(CCc3ccccc3)CC2)cc1	0	0	0	38	0	35	0
COc1ccc(-n2nnnc2-c2ccc(S(C)(=O)=O)cc2Cl)cc1	0	0	0	0	0	-	-
O=C(COC(=O)C1CC2CCCC(C1)C2=O)NC1CCCCC1 (stereo not given)	-	0	0	0	0	-	-
O=C(OCC(=O)N1CCCCCC1)c1ccccc1Br	-	0	0	0	0	-	-
CCOC(=O)c1cc(-c2ccccc2C)nn1CC1CC(c2cccnc2)=NO1 (stereo not given)	-	0	0	0	0	-	-
Cc1ccc2c(C)c(C(=O)N(Cc3cccs3)C3CCS(=O)(=O)C3)oc2c1 (stereo not given)	0	0	0	47.3	0	75.1	0
COc1ccc(S(=O)(=O)N2CCC3(CC2)OCCN3S(=O)(=O)c2ccc(OC)cc2)cc1	-	0	0	0	0	-	-
COc1ccc(C)cc1NC(=O)C1CCN(C(=O)C2CC(=O)N(c3ccc(C)cc3)C2)CC1 (stereo not given)	0	0	0	0	0	-	-
COC(Cc1nnc(SC)n1-c1ccc(Cl)cc1)OC	-	0	0	0	0	-	-
CCN1CCN(CC(O)COc2ccc(C)c(C)c2)CC1 (stereo not given)	-	0	0	25!	0	0	0
